# Tests used:
# Enterovirus A71 [1] = assay: Antiviral activity against Enterovirus 71 TW/2429/04 clinical isolates incubated for 2 to 3 days; assay type: functional; settings: Enterovirus A
# Enterovirus A71 [2] = assay: Antiviral activity against Enterovirus 71 TW/1956/05 clinical isolates incubated for 2 to 3 days; assay type: functional; settings: Enterovirus A
# Enterovirus A71 [3] = assay: Antiviral activity against Enterovirus 71 infected in RD cells assessed as reduction in virus-induced cytopathic effect incubated for 2 to 3 days; assay type: functional, cell-based; settings: Enterovirus A, RD; read-out: EC50
# How it was run: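 RD cells seeded at 20 000/well in MEM with 2% FCS and infected with EV71. Three 8-step 1:5 dilution series from 100 μM. Incubated 2-3 days until maximal CPE, then scored for CPE reduction. EC50 is the median of three dose-response curves.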
# [4] = Cytotoxicity against human RD cells after 2 to 3 days by MTS method; assay type: cell-based
# How it was run: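 Uninfected RD cells, 20 000/well in 2% FCS medium, run in parallel with the antiviral assay. Three 8-step 1:5 dilution series from 100 μM, 2-3 days. Read-out by 5% MTS, 1.5 h at 37 °C, absorbance 498 nm, as % of untreated controls. CC50 is the 50% metabolic activity point, median of 3 curves.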
# [5] = Selectivity index, ratio of CC50 for human RD cells to EC50 for Enterovirus 71; assay type: toxicity; settings: read-out: Ratio CC50/EC50
# How it was run: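 SI is CC50/EC50. CC50 is from the MTS assay on uninfected RD cells and EC50 from the EV71 CPE-reduction assay, both medians of three dose-response curves run in parallel.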
# [6] = target: Dual specificity tyrosine-phosphorylation-regulated kinase 1A (Homo sapiens) (UniProt Q13627); assay: Inhibition of human DYRK1A assessed as residual activity at 100 uM by ADP-Glo bioluminescence assay relative to control relative to control
# How it was run: (§1)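 Kinase reactions followed manufacturer's instructions with 10-50 ng enzyme, in 10 µL for 10 min at 30 °C; NP-40 or BSA added for some kinases. Compound at 100 µM. Residual activity is the mean of two independent replicates.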
# [7] = target: CDK9/cyclin T1 (Homo sapiens) (UniProt O60563+P50750); assay: Inhibition of CDK9/cyclin T1 (unknown origin) assessed as residual activity at 100 uM by ADP-Glo bioluminescence assay relative to control relative to control; assay type: protein-complex assay; how it was run: as §1
# [8] = target: CDK9/Cyclin K (Homo sapiens) (UniProt P50750+O75909); assay: Inhibition of full-length recombinant human N-terminal GST-tagged CDK9/cyclin K expressed in baculovirus infected sf9 cells assessed as residual activity at 100 uM using KTFCGTPEYLAPEVRREPRILSEEEQEMFRDFDYIADWC as substrate by ADP-Glo bioluminescence assay relative to control relative to control; how it was run: as §1
# [9] = target: CDK6/cyclin D1 (Homo sapiens) (UniProt P24385+Q00534); assay: Inhibition of CDK6/cyclin D1 (unknown origin) assessed as residual activity at 100 uM by ADP-Glo bioluminescence assay relative to control relative to control; assay type: protein-complex assay; how it was run: as §1
smiles,measurement,setting,value
CC(=O)c1cccc(Nc2nc(-c3sc(NC(=O)OC(C)(C)C)nc3C)cs2)c1,EC50,Enterovirus A71 [1],1170 nM
same,EC50,Enterovirus A71 [2],< 1390 nM
same,EC50,Enterovirus A71 [3],1420 nM
same,CC50,[4],42300 nM
same,selectivity ratio,[5],29.7
same,Activity,[6],88%
same,Activity,[7],57%
same,Activity,[8],49%
same,Activity,[9],25%
